# Columns and labels:
# [1] = test system: Erk-MAP kinase in Grb2-/- mESCs; assay: Erk-MAP kinase activation; assay type: cell-based, mouse; conditions: SU5402 10 μM
# In short: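 Grb2-/- mouse ES cells (line described previously) were transfected with Lipofectamine LTX. Constructs were WT or chimeric Grb2 in pCAGGS, driven by a β-actin promoter. Cells were selected with puromycin for 48 h before analysis.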
# Ptpn11 = target: T1, Ptpn11 (Mus musculus, UniProt P35235); assay: FLAG IP of FLAG-tagged Grb2 constructs compared with Ptpn11 level in cell lysate; assay type: cell-based; conditions: Ptpn11 in FLAG IP versus cell lysate, mESCs; data not shown
# T1 sequence (P35235 1-593): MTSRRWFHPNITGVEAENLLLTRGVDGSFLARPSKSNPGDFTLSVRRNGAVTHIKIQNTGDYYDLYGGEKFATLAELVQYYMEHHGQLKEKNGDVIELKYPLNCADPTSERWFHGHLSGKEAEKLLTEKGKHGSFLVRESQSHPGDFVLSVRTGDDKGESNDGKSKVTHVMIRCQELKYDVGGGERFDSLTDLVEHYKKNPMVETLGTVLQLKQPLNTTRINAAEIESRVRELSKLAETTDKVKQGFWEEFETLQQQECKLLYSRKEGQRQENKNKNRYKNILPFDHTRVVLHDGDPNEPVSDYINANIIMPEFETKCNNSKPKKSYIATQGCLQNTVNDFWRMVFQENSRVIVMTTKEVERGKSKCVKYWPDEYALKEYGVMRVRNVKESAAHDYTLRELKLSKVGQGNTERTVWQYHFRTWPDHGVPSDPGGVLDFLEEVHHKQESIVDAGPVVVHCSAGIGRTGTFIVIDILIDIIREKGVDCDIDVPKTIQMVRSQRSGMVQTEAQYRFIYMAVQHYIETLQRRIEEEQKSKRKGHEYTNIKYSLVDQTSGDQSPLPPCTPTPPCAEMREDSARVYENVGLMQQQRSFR
# Grb2-/- mESCs = assay: mESC priming; assay type: cell-based, mouse; conditions: Grb2-/- mESCs expressing the construct; Nanog/Dnmt3b expression signature
# In short: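 Grb2-/- mESCs were transfected (Lipofectamine LTX) with WT or chimeric Grb2 in pCAGGS under a β-actin promoter, then puromycin-selected for 48 h before analysis. Dnmt3b levels were quantified as mean ± standard deviation (n=3). Regular colonies were also immunostained for Nanog and Dnmt3b.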
Compound,effect on activation of Erk-MAP kinase by chGrb2(Ptpn11_pY580) or WT Grb2 [1],Ptpn11 in the cell engaged (Ptpn11),restoration of mESC priming (Grb2-/- mESCs)
Cc1c[nH]c(/C=C2\C(=O)Nc3ccccc32)c1CCC(=O)O [SU5402],blocked,,
WT Grb2: vector-derived FLAG-tagged wild-type Grb2 adaptor protein,,approximately 20%,reestablished

# Source: publication PMC4090938 (Molecular cell, 2014)
